The results in this text go back to ChEMBL document CHEMBL1153534, “Design and synthesis of androgen receptor antagonists with bulky side chains for overcoming antiandrogen resistance” (J Med Chem, 2009).

Structures are written as SMILES. Activity calls are given as the source filed them. The calls are words filed in the database; no cut-off is given here.

The nature of assay [1]: Cytotoxicity against human MDA PCa 2b cells after 72 hrs by MTT assay. Format: functional, cell-based.
Assay [2] addresses T1, Androgen receptor (Homo sapiens) (UniProt P10275).
T1 sequence (whole entry): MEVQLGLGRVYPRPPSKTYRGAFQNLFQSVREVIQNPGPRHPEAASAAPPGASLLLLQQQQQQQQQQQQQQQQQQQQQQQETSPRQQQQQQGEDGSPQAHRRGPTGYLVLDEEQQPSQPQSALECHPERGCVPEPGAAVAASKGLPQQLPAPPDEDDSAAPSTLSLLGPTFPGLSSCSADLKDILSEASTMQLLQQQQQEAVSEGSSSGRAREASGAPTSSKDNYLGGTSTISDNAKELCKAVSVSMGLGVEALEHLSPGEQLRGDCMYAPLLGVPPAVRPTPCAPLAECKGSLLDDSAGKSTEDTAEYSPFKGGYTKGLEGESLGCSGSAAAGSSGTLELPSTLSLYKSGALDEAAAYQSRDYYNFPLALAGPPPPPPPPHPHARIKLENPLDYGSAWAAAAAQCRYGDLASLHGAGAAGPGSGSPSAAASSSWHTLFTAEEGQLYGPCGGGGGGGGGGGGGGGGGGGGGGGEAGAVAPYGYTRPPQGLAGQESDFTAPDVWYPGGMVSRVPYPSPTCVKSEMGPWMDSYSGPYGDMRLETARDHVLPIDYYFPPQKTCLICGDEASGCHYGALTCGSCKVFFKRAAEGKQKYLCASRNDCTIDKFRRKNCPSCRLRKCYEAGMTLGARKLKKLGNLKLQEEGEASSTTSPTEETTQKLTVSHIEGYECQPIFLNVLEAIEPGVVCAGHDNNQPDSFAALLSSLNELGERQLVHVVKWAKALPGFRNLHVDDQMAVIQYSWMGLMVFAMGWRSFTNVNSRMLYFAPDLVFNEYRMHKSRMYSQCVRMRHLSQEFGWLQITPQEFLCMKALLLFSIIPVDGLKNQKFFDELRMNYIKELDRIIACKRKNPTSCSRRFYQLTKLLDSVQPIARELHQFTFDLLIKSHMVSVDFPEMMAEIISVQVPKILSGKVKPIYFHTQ
Description: Activity in human PC3 cells expressing wild-type androgen receptor assessed as ARE-dependent transactivation at 0.1 uM after 24 hrs by luciferase reporter gene assay in absence of DHT. Format: cell-based. Particulars: PC-3. The method in brief:
(§1)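 PC-3 cells, which lack endogenous AR, transiently transfected with plasmids expressing human AR (WT, T877A, W741C or H874Y) plus an ARE-driven MMTV-luc reporter. Cells were treated with or without 0.1 nM DHT. Firefly luciferase was standardized to a Renilla control and normalized to the 0.1 nM DHT signal. Mean ± sd.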

Assay [3] deals with T1, Androgen receptor (Homo sapiens). Nature of the assay: Activity in human PC3 cells expressing wild-type androgen receptor assessed as ARE-dependent transactivation at 1 uM after 24 hrs by luciferase reporter gene assay in absence of DHT. Format: cell-based. Particulars: PC-3. The method in brief:
as §1

A further assay deals with LNCaP. Description: Suppression of DHT-stimulated growth of human LNCAP cells after 72 hrs. Format: functional, cell-based.
Assay [4] concerns the target T2, Progesterone receptor (Homo sapiens) (UniProt P06401).
T2 sequence (whole entry): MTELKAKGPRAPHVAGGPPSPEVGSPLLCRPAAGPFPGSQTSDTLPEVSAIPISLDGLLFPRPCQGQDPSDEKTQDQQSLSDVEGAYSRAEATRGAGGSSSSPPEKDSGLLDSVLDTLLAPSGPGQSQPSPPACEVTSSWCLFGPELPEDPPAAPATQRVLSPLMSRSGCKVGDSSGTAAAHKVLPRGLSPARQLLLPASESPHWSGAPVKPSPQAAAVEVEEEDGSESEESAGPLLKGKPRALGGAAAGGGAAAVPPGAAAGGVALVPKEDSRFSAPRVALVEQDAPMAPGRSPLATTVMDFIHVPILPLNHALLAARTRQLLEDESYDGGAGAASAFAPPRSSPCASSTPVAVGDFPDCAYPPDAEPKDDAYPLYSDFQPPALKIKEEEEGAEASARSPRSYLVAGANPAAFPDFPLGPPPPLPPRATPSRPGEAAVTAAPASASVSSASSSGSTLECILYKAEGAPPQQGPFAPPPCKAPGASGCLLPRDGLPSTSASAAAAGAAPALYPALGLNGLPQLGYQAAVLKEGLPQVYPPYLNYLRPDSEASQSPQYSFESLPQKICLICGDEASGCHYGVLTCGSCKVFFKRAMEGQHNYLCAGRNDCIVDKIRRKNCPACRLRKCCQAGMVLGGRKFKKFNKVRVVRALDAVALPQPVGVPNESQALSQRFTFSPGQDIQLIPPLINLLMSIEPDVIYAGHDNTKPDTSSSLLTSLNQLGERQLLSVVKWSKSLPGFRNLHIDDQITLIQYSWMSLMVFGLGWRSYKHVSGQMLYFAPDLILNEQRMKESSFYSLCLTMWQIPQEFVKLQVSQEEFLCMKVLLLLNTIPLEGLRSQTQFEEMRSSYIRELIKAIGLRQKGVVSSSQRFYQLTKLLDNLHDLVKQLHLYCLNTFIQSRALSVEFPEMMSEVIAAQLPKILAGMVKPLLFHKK
Nature of the assay: Antagonist activity at human PR B-form expressed in human PC3 cells assessed as inhibition of R5020-induced transactivation at 0.1 uM after 24 hrs by luciferase reporter gene assay. Particulars: PC-3. Format: functional, cell-based. In short, it runs like this: (§2)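 PC-3 cells carrying a luciferase reporter for transactivation by the human PR B form. Antagonist mode used 10 nM R5020 as the agonist. Agonist mode ran in the absence of R5020. Luciferase read-out.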

For assay [5], the target named is T2, Progesterone receptor (Homo sapiens). Nature of the assay: Antagonist activity at human PR B-form expressed in human PC3 cells assessed as inhibition of R5020-induced transactivation at 1 uM after 24 hrs by luciferase reporter gene assay. Format: functional, cell-based. Particulars: PC-3. The method in brief: as §2
Assay [6] has the same target. Description: Agonist activity at human PR B-form expressed in human PC3 cells assessed as receptor transactivation at 1 uM after 24 hrs by luciferase reporter gene assay. Format: functional, cell-based. To be noted: PC-3. The method in brief: as §2

In assay [1], `COc1cc(/C=C(\C(=O)/C=C/C2=C(C)CCCC2(C)C)C(=O)/C=C/c2ccc(O)c(OC)c2)ccc1O` came in with an IC50 of 2500 nM. The result in assay [2], in assay [3], in assay [4], in assay [5] and in assay [6] was inactive. Further, the Activity entry in the assay with LNCaP was “Dose-dependent effect”.
